Measured values as given in article PMC4607046 (Journal of the American Chemical Society, 2015).
Converted amounts (≈) assume the structure as drawn.

Columns and labels:
[1] = tested on: S. aureus ATCC 29213; test: MIC, in vitro antibacterial activity; format: cell-based, Staphylococcus aureus
[2] = tested on: S. aureus NRS128; test: MIC, in vitro antibacterial activity; format: cell-based; details: Staphylococcus aureus, MSSA|NRS128
[3] = tested on: S. aureus NRS70; test: MIC, in vitro antibacterial activity; format: cell-based; details: Staphylococcus aureus, MRSA|NRS70
[4] = tested on: S. aureus NRS123; test: MIC, in vitro antibacterial activity; format: cell-based; details: Staphylococcus aureus, MRSA|NRS123
[5] = tested on: S. aureus NRS100; test: MIC, in vitro antibacterial activity; format: cell-based; details: Staphylococcus aureus, MRSA|NRS100
[6] = tested on: S. aureus NRS119; test: MIC, in vitro antibacterial activity; format: cell-based; details: Staphylococcus aureus, MRSA|NRS119
[7] = tested on: S. aureus NRS120; test: MIC, in vitro antibacterial activity; format: cell-based; details: Staphylococcus aureus, MRSA|NRS120
[8] = tested on: S. aureus VRS1; test: MIC, in vitro antibacterial activity; format: cell-based; details: Staphylococcus aureus, MRSA
[9] = tested on: S. aureus VRS2; test: MIC, in vitro antibacterial activity; format: cell-based; details: Staphylococcus aureus, MRSA
[10] = tested on: S. epidermidis ATCC 35547; test: MIC, in vitro antibacterial activity; format: cell-based; details: Staphylococcus epidermidis, ATCC35547
[11] = tested on: E. faecium; test: MIC, ESKAPE panel; format: cell-based, Enterococcus faecium
[12] = tested on: Gram-negative bacteria of our panel; test: Antibacterial activity, E. coli and ESKAPE panel; format: cell-based; details: Gram-negative bacteria of the E. coli/ESKAPE panel
[13] = tested on: HepG2 cells; test: XTT cell proliferation assay; format: cell-based; details: Homo sapiens, HepG2, read-out: IC50, XTT cell proliferation assay
[14] = Alkylating agent test
[15] = Glutathione adduct formation; format: in vitro ADME
[16] = Hemolysis of red blood cells; format: cell-based
[17] = Stability in mouse plasma; format: in vitro ADME
[18] = Metabolic stability in rat S9; format: in vitro ADME; details: liver S9
[19] = Metabolic stability in human S9; format: in vitro ADME; details: liver S9
[20] = Water solubility; format: physicochemical
Procedure, shortened: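 Test compound tested as its sodium salt, dissolved in water.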

[21] = Pharmacokinetics after single iv or po dose; format: in vivo, mice
[22] = tested on: S. aureus ATCC 29213 cell-wall biosynthesis; test: Macromolecular synthesis assay, cell wall; format: cell-based, Staphylococcus aureus; details: 2 at 0.5 MIC
Procedure, shortened: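 Logarithmic-phase S. aureus ATCC 29213 was treated with test compound at 1/2 MIC. Peptidoglycan synthesis was followed as D-[2,3-3H]-alanine incorporation into cell wall, with fosfomycin (16 μg/mL) as control. Maximum inhibition was taken at 120 min.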

[23] = tested on: S. aureus ATCC 29213 DNA synthesis; test: Macromolecular synthesis assay, DNA; format: cell-based, Staphylococcus aureus; details: 0.5 MIC
Procedure, shortened: (§1)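 Logarithmic-phase S. aureus ATCC 29213 was exposed to test compound at 1/2 MIC, and incorporation of radiolabeled precursors was monitored: [methyl-3H]-thymidine (DNA), [5,6-3H]-uridine (RNA) and L-[4,5-3H]-leucine (protein). Controls were ciprofloxacin 0.5 μg/mL (DNA), rifampicin 8 ng/mL (RNA) and tetracycline 31 ng/mL (protein). Maximum inhibition was taken at 80 min for DNA and at 120 min for RNA and protein.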

[24] = tested on: S. aureus ATCC 29213 RNA synthesis; test: Macromolecular synthesis assay, RNA; format: cell-based, Staphylococcus aureus; details: 0.5 MIC
Procedure, shortened: as §1

[25] = tested on: S. aureus ATCC 29213 protein synthesis; test: Macromolecular synthesis assay, protein; format: cell-based, Staphylococcus aureus; details: 0.5 MIC
Procedure, shortened: as §1

[26] = tested on: T7 transcription; test: In vitro transcription assay, T7 transcription kit; format: biochemical
[27] = tested on: E. coli S30 extract translation; format: biochemical; details: β-galactosidase assay system
[28] = molecular target: PBP2a (Staphylococcus aureus, UniProt P07944); test: Bocillin FL competition assay, purified recombinant PBP2a; format: binding, S. aureus
Sequence of PBP2a (P07944 whole entry): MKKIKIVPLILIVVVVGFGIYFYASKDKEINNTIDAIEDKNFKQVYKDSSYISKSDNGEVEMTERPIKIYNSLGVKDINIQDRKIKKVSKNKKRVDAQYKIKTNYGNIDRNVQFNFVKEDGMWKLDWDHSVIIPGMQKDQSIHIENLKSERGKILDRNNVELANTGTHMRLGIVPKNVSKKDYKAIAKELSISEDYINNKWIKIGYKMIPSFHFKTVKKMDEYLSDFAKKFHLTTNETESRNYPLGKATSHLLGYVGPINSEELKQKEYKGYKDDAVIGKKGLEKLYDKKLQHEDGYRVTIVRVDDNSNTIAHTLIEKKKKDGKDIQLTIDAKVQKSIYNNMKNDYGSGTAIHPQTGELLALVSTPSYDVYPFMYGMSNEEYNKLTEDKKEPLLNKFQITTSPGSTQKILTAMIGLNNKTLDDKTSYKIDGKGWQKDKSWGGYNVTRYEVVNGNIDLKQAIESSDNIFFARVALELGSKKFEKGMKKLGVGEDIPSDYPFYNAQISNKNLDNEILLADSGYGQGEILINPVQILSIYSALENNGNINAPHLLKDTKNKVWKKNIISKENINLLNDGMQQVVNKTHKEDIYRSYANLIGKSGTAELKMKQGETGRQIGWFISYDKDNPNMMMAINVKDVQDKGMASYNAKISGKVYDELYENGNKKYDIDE
Procedure, shortened: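 Recombinant purified PBP2a (1 μM) was labeled with fluorescent Bocillin FL (20 μM) in the presence of increasing amounts of test compound (μg/mL). Competition was read as loss of fluorescence labeling of the active site, and an apparent IC50 was derived.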

[29] = tested on: PBP1 (pbpA antisense, MRSA COL); test: Antisense sensitization, pbpA antisense in MRSA COL; format: cell-based, S. aureus; details: xylose induction
[30] = tested on: PBP2a (pbp2a antisense, MRSA COL); test: Antisense sensitization, pbp2a antisense in MRSA COL; format: cell-based, S. aureus; details: xylose induction
[31] = molecular target: PBP2a allosteric site (Staphylococcus aureus, UniProt P07944); test: Intrinsic fluorescence quenching of oxacillin-acylated PBP2a; format: binding, S. aureus
Sequence of PBP2a allosteric site (P07944 whole entry): as above
Procedure, shortened: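 PBP2a intrinsic fluorescence was excited at 280 nm and emission spectra were scanned while test compound was titrated to the final concentrations shown. Kd came from nonlinear regression of the change in maximum fluorescence intensity, averaged over three experiments.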

[32] = Staphylococcus aureus, ATCC29213|MSSA
[33] = experiment with meropenem control

CN[C@H](CC(C)C)C(=O)N[C@H]1C(=O)N[C@@H](CC(N)=O)C(=O)N[C@H]2C(=O)N[C@H]3C(=O)N[C@H](C(=O)N[C@H](C(=O)O)c4cc(O)cc(O)c4-c4cc3ccc4O)[C@H](O)c3ccc(c(Cl)c3)Oc3cc2cc(c3O[C@@H]2O[C@H](CO)[C@@H](O)[C@H](O)[C@H]2O[C@H]2C[C@](C)(N)[C@H](O)[C@H](C)O2)Oc2ccc(cc2Cl)[C@H]1O [vancomycin]
MIC [1, 32]: 1 µg/mL (≈ 0.69 µM)
MIC [2]: 1 µg/mL (≈ 0.69 µM)
MIC [3]: 1 µg/mL (≈ 0.69 µM)
MIC [4]: 1 µg/mL (≈ 0.69 µM)
MIC [5]: 2 µg/mL (≈ 1.38 µM)
MIC [6]: 2 µg/mL (≈ 1.38 µM)
MIC [7]: 2 µg/mL (≈ 1.38 µM)
MIC [8]: 512 µg/mL (≈ 353 µM)
MIC [9]: 64 µg/mL (≈ 44.2 µM)
MIC [10]: 16 µg/mL (≈ 11 µM)

N#Cc1ccc(/C=C/c2nc3ccccc3c(=O)n2-c2cccc(C(=O)O)c2)cc1 [compound 1]
MIC ([1]; S. aureus ATCC 29213, quality control MSSA strain): 2 µg/mL (≈ 5.08 µM)
MIC [11]: 16 µg/mL (≈ 40.7 µM)
activity against Gram-negative bacteria [12]: did not have activity

N#Cc1ccc(/C=C/c2nc3ccccc3c(=O)n2-c2cccc(C(=O)O)c2)cc1 [compound 2, (E)-3-(3-carboxyphenyl)-2-(4-cyanostyryl)quinazolin-4(3H)-one]
MIC [1, 32]: 2 µg/mL (≈ 5.08 µM)
MIC [2]: 4 µg/mL (≈ 10.2 µM)
MIC [3]: 2 µg/mL (≈ 5.08 µM)
MIC [4]: 2 µg/mL (≈ 5.08 µM)
MIC [5]: 16 µg/mL (≈ 40.7 µM)
MIC [6]: 8 µg/mL (≈ 20.3 µM)
MIC [7]: 8 µg/mL (≈ 20.3 µM)
MIC [8]: 16 µg/mL (≈ 40.7 µM)
MIC [9]: 2 µg/mL (≈ 5.08 µM)
MIC [10]: 1 µg/mL (≈ 2.54 µM)
IC50 [13]: 63 ± 1 µg/mL (≈ 160 µM)
alkylating agent [14]: not an alkylating agent
glutathione adduct formation [15]: did not form glutathione adducts
hemolysis at 50 μg/mL [16]: < 1%
half-life in mouse plasma [17]: 141 h
remaining at 1 h [18]: 100%
remaining at 1 h [19]: 100%
solubility [20]: 8000 µg/mL (≈ 20300 µM)
maximum concentration ([21]; mice, single 10 mg/kg oral (po) dose): 1.29 µg/mL
time plasma levels sustained above MIC ([21]; mouse, in vivo, iv, 10 mg/kg): 2 h
clearance ([21]; mouse, plasma, iv, 10 mg/kg): 6.87 mL/min/kg
half-life ([21]; mouse, plasma, iv, 10 mg/kg): > 20 h
half-life ([21]; mouse, plasma, po, 10 mg/kg): > 20 h
inhibition of cell-wall biosynthesis (D-[2,3-3H]-alanine incorporation) ([22]; experiment with fosfomycin control, fosfomycin 16 μg/mL, 120 min): 51 ± 12%
inhibition of cell-wall biosynthesis (D-[2,3-3H]-alanine incorporation) [22, 33]: 61 ± 4%
effect on replication (DNA synthesis, [methyl-3H]-thymidine incorporation) [23]: did not significantly affect
effect on transcription (RNA synthesis, [5,6-3H]-uridine incorporation) [24]: did not significantly affect
effect on translation (protein synthesis, L-[4,5-3H]-leucine incorporation) [25]: did not significantly affect
inhibition of in vitro transcription [26]: did not show inhibition
inhibition of in vitro translation [27]: did not show inhibition
IC50 [28]: 356 µM
sensitization on attenuation of PBP1 expression [29]: sensitized the strain
sensitization on attenuation of PBP2a expression [30]: sensitized the strain
Kd [31]: 17.5 µM

CC(=O)NC[C@H]1CN(c2ccc(N3CCOCC3)c(F)c2)C(=O)O1 [linezolid]
MIC [1, 32]: 4 µg/mL (≈ 11.9 µM)
MIC [2]: 1 µg/mL (≈ 2.96 µM)
MIC [3]: 1 µg/mL (≈ 2.96 µM)
MIC [4]: 2 µg/mL (≈ 5.93 µM)
MIC [5]: 2 µg/mL (≈ 5.93 µM)
MIC [6]: 32 µg/mL (≈ 94.9 µM)
MIC [7]: 32 µg/mL (≈ 94.9 µM)
MIC [8]: 2 µg/mL (≈ 5.93 µM)
MIC [9]: 2 µg/mL (≈ 5.93 µM)
MIC [10]: 1 µg/mL (≈ 2.96 µM)

CCO/N=C(\C(=O)N[C@@H]1C(=O)N2C(C(=O)[O-])=C(Sc3nc(-c4cc[n+](C)cc4)cs3)CS[C@H]12)c1nsc(N)n1 [ceftaroline]
sensitization on attenuation of PBP1 expression [29]: sensitized the strain
sensitization on attenuation of PBP2a expression [30]: sensitized the strain

C[C@@H](O)[C@H]1C(=O)N2C(C(=O)O)=C(SCCN=CN)C[C@H]12 [imipenem]
sensitization on attenuation of PBP1 expression [29]: sensitized the strain
sensitization on attenuation of PBP2a expression [30]: sensitized the strain

Cc1onc(-c2ccccc2)c1C(=O)N[C@@H]1C(=O)N2[C@@H]1SC(C)(C)[C@@H]2C(=O)O [oxacillin]
MIC [1, 32]: 0.25 µg/mL (≈ 0.623 µM)
MIC [2]: 0.5 µg/mL (≈ 1.25 µM)
MIC [3]: 32 µg/mL (≈ 79.7 µM)
MIC [4]: 32 µg/mL (≈ 79.7 µM)
MIC [5]: 512 µg/mL (≈ 1280 µM)
MIC [6]: 512 µg/mL (≈ 1280 µM)
MIC [7]: 512 µg/mL (≈ 1280 µM)
MIC [8]: 512 µg/mL (≈ 1280 µM)
MIC [9]: 256 µg/mL (≈ 638 µM)
MIC [10]: 128 µg/mL (≈ 319 µM)

C[C@@H](O)[C@H]1C(=O)N2C(C(=O)O)=C(S[C@@H]3CN[C@H](C(=O)N(C)C)C3)[C@H](C)[C@H]12 [meropenem, reference compound]
inhibition of cell-wall biosynthesis (D-[2,3-3H]-alanine incorporation) [22, 33]: 64 ± 2%
